Experimental data taken from ChEMBL document CHEMBL1124050, “2,4-Diamino-6,7-dimethoxyquinazolines. 4. 2-[4-(substituted oxyethoxy) piperidino] derivatives as alpha 1-adrenoceptor antagonists and antihypertensive agents” (J Med Chem, 1988).
The source made the active and inactive calls. The calls are words filed in the database; no cut-off is given here.

Key:
Oryctolagus cuniculus [1] = species on record: Oryctolagus cuniculus; test: Concentration producing a 40% increase in [3H]- overflow in rabbit pulmonary artery (Functional alpha-antagonist activity)d; NA= indicates no activity at 10e-5 M.
[2] = biological target: T1, Adrenergic receptor alpha-2 (Rattus norvegicus) (UniProt P22086+P19328+P22909); test: Binding affinity for alpha-2 adrenergic receptor by displacement of [3H]clonidine at 10e-6 M from rat brain homogenate preparation; assay type: tissue-based
Outline: (§1)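 Rat brain homogenate; percentage displacement of [3H]clonidine by test agent at 10⁻⁶ M; NA denotes under 50%. Mean ± SEM of at least three separate experiments, each in triplicate.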

Oryctolagus cuniculus [3] = species on record: Oryctolagus cuniculus; test: Concentration producing a 40% reduction in contractile response in rabbit pulmonary artery (Functional alpha-antagonist activity)
Rattus norvegicus [4] = test: Antihypertensive activity in spontaneously hypertensive rats (SHR) at 5 mg/kg dose (po) after 6 h; assay type: functional
Outline: (§2)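 Spontaneously hypertensive rats given 5 mg/kg orally; blood pressure measured, with percentage reduction determined at 1 and 6 h after dosing.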

[5] = biological target: T2, Adrenergic receptor alpha-1 (Rattus norvegicus, UniProt P15823+P23944+P43140); test: Binding affinity for alpha-1 adrenergic receptor by displacement of [3H]-prazosin from rat brain homogenate preparation; assay type: tissue-based
T2 sequence (P15823 whole entry): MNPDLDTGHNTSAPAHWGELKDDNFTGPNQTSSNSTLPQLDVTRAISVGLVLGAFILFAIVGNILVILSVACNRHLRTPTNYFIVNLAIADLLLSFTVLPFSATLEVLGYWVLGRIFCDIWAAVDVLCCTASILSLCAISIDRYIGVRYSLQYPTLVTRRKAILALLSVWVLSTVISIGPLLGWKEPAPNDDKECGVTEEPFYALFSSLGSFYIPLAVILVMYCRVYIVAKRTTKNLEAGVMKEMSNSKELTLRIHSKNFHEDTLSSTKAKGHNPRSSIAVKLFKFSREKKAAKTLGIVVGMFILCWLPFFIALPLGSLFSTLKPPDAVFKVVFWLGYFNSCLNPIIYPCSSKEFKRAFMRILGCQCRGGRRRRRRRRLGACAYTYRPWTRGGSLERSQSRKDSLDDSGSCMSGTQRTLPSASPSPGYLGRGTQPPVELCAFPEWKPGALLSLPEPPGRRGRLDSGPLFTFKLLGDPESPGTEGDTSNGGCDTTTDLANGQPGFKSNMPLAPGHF
T2 sequence (P23944 whole entry): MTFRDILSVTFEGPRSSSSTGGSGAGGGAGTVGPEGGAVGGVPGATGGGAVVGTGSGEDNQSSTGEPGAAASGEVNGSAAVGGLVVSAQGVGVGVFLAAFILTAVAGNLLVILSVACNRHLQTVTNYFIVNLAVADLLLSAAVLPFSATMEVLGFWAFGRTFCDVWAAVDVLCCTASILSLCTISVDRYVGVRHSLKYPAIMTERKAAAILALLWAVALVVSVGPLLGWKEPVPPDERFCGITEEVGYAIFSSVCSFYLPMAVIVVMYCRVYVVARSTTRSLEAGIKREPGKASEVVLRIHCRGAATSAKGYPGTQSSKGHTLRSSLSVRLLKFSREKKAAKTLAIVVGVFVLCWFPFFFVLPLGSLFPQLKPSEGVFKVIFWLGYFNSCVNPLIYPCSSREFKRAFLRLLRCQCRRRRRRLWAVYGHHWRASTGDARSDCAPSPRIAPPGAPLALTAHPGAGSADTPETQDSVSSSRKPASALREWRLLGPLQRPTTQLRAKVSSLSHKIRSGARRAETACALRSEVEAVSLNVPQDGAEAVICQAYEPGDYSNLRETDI
T2 sequence (P43140 whole entry): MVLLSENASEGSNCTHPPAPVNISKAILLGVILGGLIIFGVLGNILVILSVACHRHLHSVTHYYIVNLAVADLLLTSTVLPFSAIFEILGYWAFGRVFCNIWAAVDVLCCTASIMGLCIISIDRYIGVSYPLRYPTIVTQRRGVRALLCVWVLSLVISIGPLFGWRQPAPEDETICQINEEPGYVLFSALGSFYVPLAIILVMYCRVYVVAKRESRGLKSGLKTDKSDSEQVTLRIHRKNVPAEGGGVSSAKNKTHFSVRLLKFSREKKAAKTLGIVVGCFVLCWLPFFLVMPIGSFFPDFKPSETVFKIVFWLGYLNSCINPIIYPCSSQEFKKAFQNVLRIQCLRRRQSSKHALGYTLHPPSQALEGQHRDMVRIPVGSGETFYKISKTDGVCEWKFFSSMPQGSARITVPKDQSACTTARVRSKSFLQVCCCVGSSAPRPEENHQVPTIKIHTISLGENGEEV

Rattus norvegicus [6] = test: Antihypertensive activity in spontaneously hypertensive rats (SHR) at 5 mg/kg dose (po) after 1 h; assay type: functional; outline: as §2
[7] = biological target: T1, Adrenergic receptor alpha-2 (Rattus norvegicus); test: Binding affinity for alpha-2 adrenergic receptor by displacement of [3H]clonidine at 10e-6 M from rat brain homogenate preparation; indicates less than 50%; assay type: tissue-based; outline: as §1
Oryctolagus cuniculus [8] = species on record: Oryctolagus cuniculus; test: Concentration producing a 40% increase in [3H]- overflow in rabbit pulmonary artery (Functional alpha-antagonist activity); EC40-pre NA=indicates no activity at 10e-5 M.
Oryctolagus cuniculus [9] = species on record: Oryctolagus cuniculus; test: Concentration producing a 40% reduction in contractile response in rabbit pulmonary artery (Functional alpha-antagonist activity); EC40-post
Oryctolagus cuniculus [10] = species on record: Oryctolagus cuniculus; test: Concentration producing a 40% increase in [3H]- overflow in rabbit pulmonary artery (Functional alpha-antagonist activity)
[11] = biological target: T1, Adrenergic receptor alpha-2 (Rattus norvegicus); test: Binding affinity for alpha-2 adrenergic receptor by displacement of [3H]clonidine at 10e-6 M from rat brain homogenate preparation; NA=indicates less than 50%; assay type: tissue-based; outline: as §1
Oryctolagus cuniculus [12] = species on record: Oryctolagus cuniculus; test: Concentration producing a 40% increase in [3H]- overflow in rabbit pulmonary artery (Functional alpha-antagonist activity);EC40-pre, NA=indicates no activity at 10e-5 M.

Row | Structure (SMILES) | EC40 (Oryctolagus cuniculus [1]) | Displacement [2] | EC40 (Oryctolagus cuniculus [3]) | Reduction (Rattus norvegicus [4]) | Ki [5] | Reduction (Rattus norvegicus [6]) | Displacement [7] | EC40 (Oryctolagus cuniculus [8]) | EC40 (Oryctolagus cuniculus [9]) | EC40 (Oryctolagus cuniculus [10]) | Displacement [11] | EC40 (Oryctolagus cuniculus [12])
1 | CCOC(C)(COC1CCN(c2nc(N)c3cc(OC)c(OC)cc3n2)CC1)c1ccccc1 (stereo unspecified) | inactive | 97.5% | 15 nM | 13% | 0.15 nM | 20% | – | – | – | – | – | –
2 | COc1cc2nc(N3CCC(OCC(C)(C)OC)CC3)nc(N)c2cc1OC | – | 75.7% | – | 9% | 1.14 nM | 20% | – | – | – | – | – | –
3 | CCOCC(OC1CCN(c2nc(N)c3cc(OC)c(OC)cc3n2)CC1)c1ccccc1 (stereo unspecified) | – | – | – | 19% | 10 nM | 24% | < 50% | – | – | – | – | –
4 | CCOCCOC1CCN(c2nc(N)c3cc(OC)c(OC)cc3n2)CC1 | – | 65.3% | – | 20% | 1.81 nM | 22% | – | inactive | 38 nM | – | – | –
5 | COc1cc2nc(N3CCN(C(=O)c4ccco4)CC3)nc(N)c2cc1OC [PRAZOSIN] | – | – | 4.5 nM | 29% | – | 33% | – | – | – | 1300 nM | – | –
6 | COc1cc2nc(N3CCC(OCC(C)(O)c4ccccc4)CC3)nc(N)c2cc1OC (stereo unspecified) | – | 97% | – | 20% | 0.62 nM | 23% | – | – | – | – | – | –
7 | COc1cc2nc(N3CCC(OCCO)CC3)nc(N)c2cc1OC | – | – | – | 10% | 2.2 nM | 8% | – | – | – | – | < 50% | –
8 | COCCOC1CCN(c2nc(N)c3cc(OC)c(OC)cc3n2)CC1 | – | 53% | – | 28% | 2.12 nM | 57% | – | – | – | – | – | –
9 | CCOC(COC1CCN(c2nc(N)c3cc(OC)c(OC)cc3n2)CC1)c1ccccc1 (stereo unspecified) | – | 84.5% | – | 12% | 0.52 nM | 16% | – | – | – | – | – | –
10 | COc1cc2nc(N3CCC(OCC(O)c4ccccc4)CC3)nc(N)c2cc1OC (stereo unspecified) | – | 91% | – | 16% | 0.15 nM | 26% | – | – | – | – | – | –
11 | COc1cc2nc(N3CCC(OCC(C)(C)O)CC3)nc(N)c2cc1OC | – | 61.7% | – | 22% | 1.28 nM | 40% | – | – | – | – | – | –
12 | CCOC(C)COC1CCN(c2nc(N)c3cc(OC)c(OC)cc3n2)CC1 (stereo unspecified) | – | 74.3% | – | 20% | 0.99 nM | 43% | – | – | – | – | – | –
13 | COc1cc2nc(N3CCC(OCC(C)O)CC3)nc(N)c2cc1OC (stereo unspecified) | – | 55% | – | 19% | 3.52 nM | 30% | – | – | – | – | – | –
14 | COc1cc2nc(N3CCC(OCCOc4ccccc4)CC3)nc(N)c2cc1OC | – | 79.3% | – | 18% | 0.48 nM | 26% | – | – | 44 nM | – | – | inactive
15 | COc1cc2nc(N3CCC(OCC(C)OC)CC3)nc(N)c2cc1OC (stereo unspecified) | – | 68.7% | – | 16% | 1.41 nM | 34% | – | – | – | – | – | –
16 | COc1cc2nc(N3CCC(OCCOC(C)C)CC3)nc(N)c2cc1OC | – | 73.4% | – | 15% | 0.67 nM | 26% | – | – | – | – | – | –
17 | COc1cc2nc(N3CCC(OCCOC4CCCC4)CC3)nc(N)c2cc1OC | – | – | – | 11% | – | 20% | – | – | – | – | – | –
18 | CCCCOCCOC1CCN(c2nc(N)c3cc(OC)c(OC)cc3n2)CC1 | – | 76% | – | 20% | 1.03 nM | 27% | – | – | – | – | – | –
